The series deals with MS2 coat protein. In words: apparent Kd, MS2 coat protein; higher = weaker binding; RNA-MaP array; FMN 200 µM where present. An outline of the steps:
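The apparent Kd is reported as the median of filtered per-cluster binding-curve fits. To get these curves, designs transcribed by stalled E. coli RNA polymerase on Illumina sequencing-chip clusters were titrated with SNAP-549-labelled MS2 coat protein from 0.7 or 1.5 nM, doubling to 3 µM. Titrations were run without and then with constant ligand in 100 mM Tris-HCl pH 7.5, 80 mM KCl, 4 mM MgCl2, BSA, DTT, yeast tRNA and Tween-20, and green signal was normalised to red-channel RNA signal and control-cluster median Fmax.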

The mark [1] stands for this setting: designed as: ON switch for flavin mononucleotide, no ligand.
The mark [2] stands for this setting: ligand present: flavin mononucleotide, designed as: ON switch for flavin mononucleotide.
Setting [3] is: designed as: OFF switch for flavin mononucleotide, no ligand.
Where [4] appears, read: ligand present: flavin mononucleotide, designed as: OFF switch for flavin mononucleotide.

Data on 48 sequences can be found in the EternaBench riboswitch data.

As for “AUAUCUUACCAAGGAUAUUUAAGAUUUGUGUAGACAUGAGGAUCACCCAUGUGGCGUUAGUCACGGGAGAAGGUGGUUUGAUAU”, the “apparent Kd” value by setting is: under setting [1], 140 nM; under setting [2], 648 nM. Turning to “GCUGGAAAAGGAUAUACAUAACGUGCUUCGGCACGAGAUCUACAUGAGGAUCACCCAUGUAGAAGGUUUCCAGC”, the “apparent Kd” value reads like this: under setting [3], 14 nM; under setting [4], 30.2 nM.

Regarding “AGAAAAGCAGGAUAUAUCCGGGAUAACAUGAGGAUCACCCAUGUGACCGCUUGAUAUCCUAUAGAAGGGCUUAAGA”, the “apparent Kd” value reads like this: under setting [3], 24.4 nM; under setting [4], 51.2 nM.

With “GGAUAGGACAGAGGAUAUACGUGCUAGAGAUACUAGCAAAACUUCCUCACAUGAGGAUCACCCAUGUAGAAGGCUGUCCUAUCG”, the “apparent Kd” value by setting is: under setting [3], 16.7 nM; under setting [4], 564 nM. For “AGAAAACAUGAGGAUCACCCAUGUAGAAAUAUGGGAGGAUAUACAAAGACGAAAGUCAGAGUAGAAGGCCUAAAAA”, the “apparent Kd” value was determined as 65.2 nM under setting [1] and 17.6 nM under setting [2]. As for “AUACAUGAGGAUCACCCAUGUUACAUGGCCUUGAUAGAUUGUAGAAGGAUGUUAUUAUUAAUUUCAUAGGAUAUACUAUUUAGU”, the “apparent Kd” value is 106 nM under setting [3] and 83.9 nM under setting [4]. The corresponding values for “AAUCAGCGAGGAUAUACAGAUUCUGGGUGCGGCUCGGCGAGACAUGAGGAUCACCCAUGUAGAAGGUGCUAGCC” are 37.9 nM and 43.8 nM. With “ACAUGAGGAUCACCCAUGUAGAAUGAAGAAGGUACGUUAUUGAUAUGCAGGAAGUGUCGGUGUUGUAAGGAUAUUCUAAUAAUU”, the “apparent Kd” value worked out at 15.5 nM under setting [1] and 8.16 nM under setting [2]. For “GCCACAAGGGCAGGAUAUGAACUUAAUGGCAGUUUAGAAGGGUCACUCGUGGGUUAAAAUCACAUGAGGAUCACCCAUGUAUAG”, the “apparent Kd” value turned out to be 664 nM under setting [1] and 84.7 nM under setting [2].

For the sequence “CCUUUUGUAUAAGGAUAUGUAACAAGGUAUAGAUUGGUAGGAUUUGUGCUUACAGAAGGUAUACAUGAGGAUCACCCAUGUCGA”, the “apparent Kd” value is 23.1 nM under setting [3] and 59.5 nM under setting [4]. As to “GGAUGACAAAGUCAUCCAAUUCGAACAUGAGGAUCACCCAUGUAGGAUAUCGUACUCAAAGAGUACGAGAAGGACAUGUGCUUU”, the “apparent Kd” value runs as follows: under setting [3], 40.3 nM; under setting [4], 154 nM. The like results for “CGCAACAUACAGAAGGAGUAAAGGAGAAGUGUACUAGGAUAUGUUAACAUGAGGAUCACCCAUGUCGUUUGGGAUUUUGUUGCG” were, in that order, 383 nM and 99.3 nM. The like results for “GUGUACAGAGGAUAUACUUGAAUCUAGCGAAGCUAGGUUCGACAUGAGGAUCACCCAUGUAGAAGGCUGUACAC” were, in that order, 12.7 nM and 17.4 nM. The like results for “ACUGUGUGAGGAUAUCUACGCCAUGUCUUUGACAUGGCGCAAGAGAAGGCACAUGAGGAUCACCCAUGUACUUC” were, in that order, 18.4 nM and 39.2 nM. For “CGGUACUGAGGAUAUACAUGAGGAUCACCCAUGUGUUCUAGCUAGCGUACUGGCAUUUGUAGAAGGCGGUGCUG”, the “apparent Kd” value was determined as 15 nM under setting [3] and 56.4 nM under setting [4]. Regarding “CAACCGUUGCAGAAGGUUAAAUAAUUUCUCAUCUUGUUUACAUGAGGAUCACCCAUGUAUUUGUUGAAGGAUAUGCAAGGGUUG”, the “apparent Kd” value was 6.96 nM under setting [3] and 6.6 nM under setting [4].

On to “CCUUUGUCAGGAUAUCAGAACGCGCUCGUAGGGAGCGCGAAUGAGAAGGGACAUGAGGAUCACCCAUGUAAAGA”, for which the “apparent Kd” value came to 94.7 nM under setting [3] and 492 nM under setting [4].

For “GUAGUGUAUGUAGGAUAUGUGAAGGAAACAUUUACAGAAGGACAUGAGGAUCACCCAUGUAUUUCAGUCACCAAUGUGACUGAU”, the “apparent Kd” value reads like this: under setting [3], 24.7 nM; under setting [4], 43.4 nM. With “GCGGAACAUGAGGAUCACCCAUGUAUCCGAAAUAUGGACUCACAGGAUAUCCAGAGUUGCCAAUCGGAGAAGGGUGACUCCAGC”, the “apparent Kd” value is, setting by setting: under setting [1], 14.4 nM; under setting [2], 8.29 nM. “AGCCUAGCAGGAUAUGCCCGGGAUAACAUGAGGAUCACCCAUGUGACUGAUUGAUAUCCUGCAGAAGGGCUAGGGA”: the “apparent Kd” value under setting [3] came to 24.4 nM and the “apparent Kd” value under setting [4] came out at 122 nM. As for “GAGACAUGUGAGAAGGCGCCACACGCGAGUGGGCGAGGAUAUCACAUGAGGAUCACCCAUGUUAGCCCUCGACCGCGACGCGGG”, the “apparent Kd” value by setting is: under setting [3], 10.1 nM; under setting [4], 47.3 nM.

As for “CGAGAUACGCUCGACCGAAAGGUACAUGAGGAUCACCCAUGUAGAAGGCGAUCCGCAACUCGGAUUGAGGAUAUAUACUACACA”, the “apparent Kd” value reads like this: under setting [3], 31.8 nM; under setting [4], 24.4 nM. For “UGUUUUCGAGGAUAUACAUGAGGAUCACCCAUGUGGAUUCACACUGACAGUUCCUUUUGUAGAAGGUGAUAGGC”, the “apparent Kd” value stood at 124 nM under setting [3] and 170 nM under setting [4]. In the case of “CUAGCUAUCGGAGGAUAUCCUCAGCGGAAACGCACAUGAGGAUCACCCAUGUAAAUAAAUAAUUUGGAGAAGGCCGAUAGCUAG”, the “apparent Kd” value runs as follows: under setting [1], 294 nM; under setting [2], 19.2 nM. As for “CAGUACUGAGGAUAUACAUGAGGAUCACCCAUGUAUCCAAGCUAGGAAACUAGCAAAUGUAGAAGGCAGUACUG”, the “apparent Kd” value under setting [3] turned out to be 34.1 nM and the “apparent Kd” value under setting [4] was determined as 519 nM. The corresponding values for “GAGGAUAGAGGAUAUGCAUAGAUACGGAUUCGUGUAGUACUACAUGAGGAUCACCCAUGUAGAAGGCUGUCCUG” are 14.3 nM and 22.1 nM. The like results for “AGCCUACAUGAGGAUCACCCAUGUCAGGAUAUCUCGCGACGUGUCGGGUUCACGUUGCAGAGAAGGGACUCGGG” were, in that order, 50.7 nM and 67.3 nM. Consider “UCCUUGUCCUGAGGAUAUCCGUGGUGACCGAAAGGAGAAGGCAGGACAUGAGGAUCACCCAUGUACCCAGAAAACGUGCAGAGA”, for which the “apparent Kd” value stood at 35.9 nM under setting [3] and 232 nM under setting [4]. Take “AUCAGCUCGUCAGGAUAUACGGCACUGCGUCAGCAGUGUGGUAAGAUCACAUGAGGAUCACCCAUGUAGAAGGGACGAGCUGAU”: the “apparent Kd” value reads like this: under setting [3], 8.06 nM; under setting [4], 84.6 nM.

Regarding “UAUAUUAUUAUAGGAUAUGGAUACGAUGCGUAUCCAGAAGGGUGAUUAUAAUAUAAUCUAUACAUGAGGAUCACCCAUGUUUAU”, the “apparent Kd” value reads like this: under setting [1], 303 nM; under setting [2], 73.9 nM. As to “GAUCAACAUGAGGAUCACCCAUGUGAGGAUAUGAUACUAUGUACUUCGGUACAUAGUAUCAGAAGGCAUAUUGA”, the “apparent Kd” value worked out at 54.8 nM under setting [3] and 41.9 nM under setting [4]. Consider “AUUUUAAUGUCAGGAUAUAUUAGUUUUUACAUAGUAGAAGGGAUAAUUAUACUCAUGUACAUGAGGAUCACCCAUGUUAAAUAU”, for which the “apparent Kd” value is 139 nM under setting [1] and 44.5 nM under setting [2]. The like results for “GUAGCAUACAGAGGAUAUCUAAACCGGAAACGGACAUGAGGAUCACCCAUGUGGCGAAAGCCUAGGGAGAAGGCUGAAUGCUAC” were, in that order, 13.2 nM and 11.8 nM.

Consider “CCUCUACAUGAGGAUCACCCAUGUGAGGAUAUCUCGGAGCAGCCACUUAAAGCACUCCAGAGAAGGCACGUGUA”, for which the “apparent Kd” value was 15.3 nM under setting [3] and 22.8 nM under setting [4]. Take “AUAAAACAUGAGGAUCACCCAUGUCAACAAAGUCGAGGAUAUGGGCAAAGAAAAUAAGAACCAGAAGGCGAAUAAU”: the “apparent Kd” value was found to be 260 nM under setting [1] and 45 nM under setting [2]. On to “AGCACGAAAGUGCAACGAUGUACGAGAAGGACAUGAGGAUCACCCAUGUUGCUGUAACUGCUUAUGUAGGAUAUCGUACAUCGA”, for which the “apparent Kd” value under setting [4] was determined as 7.01 nM.

“ACGUAUAGAGGAUAUACAGAAUAUUACAUGAGGAUCACCCAUGUUCUUCAAUGUAUAUUUGUAGAAGGCUAAUGAA”: the “apparent Kd” value by setting is: under setting [3], 60.7 nM; under setting [4], 281 nM. The corresponding values for “AGCAUGGUAGGAUAUACGGAACAUUAGGGUUUGUUGUGUGGACAUGAGGAUCACCCAUGUAGAAGGGCCGUGCA” are 34 nM and 80.4 nM. The corresponding values for “UAAUAGUGUGUUAGGAUAUGCUGGUCGAAAGAUCAGCAGAAGGAACAUGAGGAUCACCCAUGUAGAGUAUUUUA” are 21.3 nM and 62.4 nM.

“UAGUAUAAGGGCAUUAAACAUGAGGAUCACCCAUGUACGAUAGAGGAUAUGCAUUUCAGUUUAGAGUAGAAGGUUAGAGAAUUU”: the “apparent Kd” value runs as follows: under setting [3], 42.1 nM; under setting [4], 42.9 nM. As for “AGCGAACAGGCUAACAUGAGGAUCACCCAUGUGGACUCAUGGUAGGAUAUCGGGAAGGAGGAAACCGAGAAGGGCCGGUGAGCC”, the “apparent Kd” value came to 440 nM under setting [1] and 229 nM under setting [2]. Turning to “UAAACGUUCUAGAAGGUGCAUUUGUUAAACAAGCAAGGAUAUAGACAUGAGGAUCACCCAUGUCUAUUAGACAUCGGCCUACUU”, the “apparent Kd” value is, setting by setting: under setting [3], 5.75 nM; under setting [4], 5.39 nM. The like results for “CUUUUGUGAGGAUAUUAGUAGUAAAUAAAUAAAAUUAUUACUGAGAAGGUACAUGAGGAUCACCCAUGUUCCUC” were, in that order, 18.3 nM and 25.5 nM.

Regarding “GGAUAGUGUCGUUAUCCGUAGCGAACAUGAGGAUCACCCAUGUAGGAUAUGUUACUAAACUAGUAACAGAAGGGCGUGAGUCUU”, the “apparent Kd” value reads like this: under setting [3], 94.2 nM; under setting [4], 108 nM. In the case of “CCGGAAGUAGAGGAUAUCGUAUCGGAUACGAUACGAGAAGGCUAUACAUGAGGAUCACCCAUGUGUCCUACCGG”, the “apparent Kd” value under setting [3] was found to be 24.6 nM and the “apparent Kd” value under setting [4] was determined as 33.3 nM.

On to “CUACGGGACGGAGAUCGUGGUGAAGUAGAAGGGUGAGAUGACAUGAGGAUCACCCAUGUAGUAGCGCAGGAUAUACGGCACCGG”, for which the “apparent Kd” value reads like this: under setting [1], 388 nM; under setting [2], 103 nM. The like results for “CCCUCACAUGAGGAUCACCCAUGUCCUAGCCCGUCAGGAUAUAGCCCGCAUCCGCUGCGGCUAGAAGGGACAGCUG” were, in that order, 190 nM and 141 nM. Take “UGGGUAAAUGUAGGAUAUUUAUAUUAAUAAUAUGGAGAAGGACAUGAGGAUCACCCAUGUACAGGGAAUUACCCAUUUCCUCUC”: the “apparent Kd” value under setting [3] came out at 940 nM and the “apparent Kd” value under setting [4] was 877 nM.
